Assay results reported in ChEMBL document CHEMBL1122537, “Acidic furo[3,2-b]indoles. A new series of potent antiallergy agents” (J Med Chem, 1984).

species on record: Cavia porcellus; assay: Compound was evaluated in vitro by SDT (Schultz-Dale Test) against isolated guinea pig lung strips repeatedly challenged with antigen in the presence of an antihistamine (H1) at a concentration 30 uM; i = No significant activity at 1.0 uM; format: functional

Row | IC50 | Structure (SMILES)
1 | No significant activity | CCCCCCCCCOc1c(C(=O)Nc2nn[nH]n2)oc2c3ccccc3n(-c3ccccc3)c12

species on record: Cavia porcellus; assay: Compound was evaluated in vitro by SDT (Schultz-Dale Test) against isolated guinea pig lung strips repeatedly challenged with antigen in the presence of an antihistamine (H1) at a concentration 10 uM; format: functional

Row | Structure (SMILES) | inhibition at 10 µM [%]
2 | COC(=O)c1oc2c3cc(OC)ccc3n(-c3ccccc3)c2c1OC | 23
3 | O=C(O)c1cc2c(o1)c1ccccc1n2-c1ccccc1 | 33
4 | CCOc1c(C(=O)OC)oc2c3cc(OC)ccc3n(-c3ccccc3)c12 | 24

species on record: Cavia porcellus; assay: In vitro Schultz-Dale Test against isolated guinea pig lung strips repeatedly challenged with antigen in the presence of an antihistamine (H1) at a concentration 30 uM.; format: functional

Row | IC50 [nM] | Structure (SMILES)
5 | 500 | COc1c(C(=O)Nc2nn[nH]n2)oc2c3ccccc3n(-c3ccccc3)c12
6 | 3200 | CCOc1c(-c2nn[nH]n2)oc2c3ccccc3n(-c3ccccc3)c12
7 | 60 | CC(C)Oc1c(C(=O)Nc2nn[nH]n2)oc2c3ccccc3n(-c3ccccc3)c12
8 | 3200 | CCOc1c(C(=O)O)oc2c3ccccc3n(-c3ccccc3)c12
9 | 2900 | COc1c(-c2nn[nH]n2)oc2c3ccccc3n(-c3ccccc3)c12
10 | 2200 | CCOc1c(C(=O)Nc2nn[nH]n2)oc2c3cc(OC)ccc3n(-c3ccccc3)c12
11 | 2800 | COc1ccc2c(c1)c1oc(C(=O)Nc3nn[nH]n3)c(OC(C)C)c1n2-c1ccccc1
12 | 2800 | COc1ccc2c(c1)c1oc(C(=O)O)c(OC)c1n2-c1ccccc1
13 | 4600 | COc1c(C(=O)O)oc2c3ccccc3n(-c3ccccc3)c12
14 | 1700 | CCOc1c(-c2nn[nH]n2)oc2c3cc(OC)ccc3n(-c3ccccc3)c12
15 | 6300 | CCCc1c2c(c(O)c3c(=O)cc(C(=O)O)oc13)CCCC2 [PROXICROMIL]
16 | 4300 | CCOc1c(C(=O)O)oc2c3cc(OC)ccc3n(-c3ccccc3)c12
17 | 900 | COc1ccc2c(c1)c1oc(C(=O)Nc3nn[nH]n3)c(OC)c1n2-c1ccccc1
18 | 3700 | CC(C)Oc1c(C(=O)O)oc2c3ccccc3n(-c3ccccc3)c12
19 | 21600 | COc1c(C(=O)Nc2nn[nH]n2)oc2c3ccccc3n(C)c12
20 | 1500 | COc1ccc2c(c1)c1oc(-c3nn[nH]n3)c(OC)c1n2-c1ccccc1
21 | 200 | CCOc1c(C(=O)Nc2nn[nH]n2)oc2c3ccccc3n(-c3ccccc3)c12
22 | 2400 | CCCc1c(OCC(O)COc2ccc3c(=O)cc(C(=O)O)oc3c2CCC)ccc(C(C)=O)c1O (stereo unspecified) [FPL-55712]

species on record: Cavia porcellus; assay: Compound was evaluated in vitro by SDT (Schultz-Dale Test) against isolated guinea pig lung strips repeatedly challenged with antigen in the presence of an antihistamine (H1) at a concentration […].; format: functional
Procedure, shortened: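 Lung strips in Tyrode's pH 7.4, 37 °C, with mepyramine 1 µM, at 300 mg base-line tension. Drug in 0.2% NaHCO3 is added 15 min before the ovalbumin bolus. Percent inhibition is taken against the tissue's prior control contraction, usually on four or more tissues. IC50 by linear regression.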

Row | Structure (SMILES) | IC50 [nM]
23 | CC(C)NCC(O)c1ccc(O)c(O)c1 (stereo unspecified) [ISOPROTERENOL] | 0.15

species on record: Cavia porcellus; assay: Compound was evaluated in vitro by SDT (Schultz-Dale Test) against isolated guinea pig lung strips repeatedly challenged with antigen in the presence of an antihistamine (H1); b = No activity at a concentration 30 uM; format: functional

Row | Structure (SMILES) | inhibition
24 | COC(=O)c1oc2c3ccccc3n(-c3ccccc3)c2c1OC | No activity

species on record: Cavia porcellus; assay: Compound was evaluated in vitro by SDT (Schultz-Dale Test) against isolated guinea pig lung strips repeatedly challenged with antigen in the presence of an antihistamine (H1); c = No activity at a concentration 30 uM; format: functional

Row | IC50 | Structure (SMILES)
25 | No activity | COc1c(-c2nn[nH]n2)oc2c3ccccc3n(C)c12
26 | No activity | COc1c(C(=O)O)oc2c3ccccc3n(C)c12
